From ChEMBL document CHEMBL1909500, “Synthesis and in vitro anticancer activity of 6,7-methylenedioxy (or 5-hydroxy-6-methoxy)-2-(substituted selenophenyl)quinolin-4-one analogs” (Eur J Med Chem, 2011)

What was measured:
Detroit 551 [1] = assay: Cytotoxicity against human Detroit 551 cells after 48 hrs by MTT assay; format: cell-based; conditions: Detroit 551, 48 h
Procedure, shortened: (§1)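 Hep 3B (hepatoma) or Detroit 551 (normal skin) cells, grown at 37 °C and 5% CO₂ in DMEM with 10% FBS, penicillin/streptomycin and 1% L-glutamine, were used in log phase. Cells were exposed to vehicle or compound for 48 h. Growth was read by MTT reduction at 570 nm, and IC50 was calculated.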

HL-60 = assay: Cytotoxicity against human HL60 cells after 48 hrs by MTT assay; format: functional, cell-based; conditions: HL-60, 48 h
Procedure, shortened: (§2)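 H460 or HL-60 cells were exposed to vehicle or compound for 48 h. Growth was read by MTT reduction at 570 nm, and IC50 was calculated.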

NCI-H460 = assay: Cytotoxicity against human H460 cells after 48 hrs by MTT assay; format: functional, cell-based; conditions: NCI-H460, 48 h; procedure, shortened: as §2
[2] = Cytotoxicity against human Hep3B cells after 48 hrs by MTT assay; format: functional, cell-based, Hep 3B2; procedure, shortened: as §1
Detroit 551 [3] = assay: Selectivity ratio of IC50 for human Detroit 551 cells to IC50 for human Hep3B cells
Detroit 551 [4] = assay: Selectivity ratio of IC50 for human Detroit 551 cells to IC50 for human H460 cells

SMILES	IC50 (Detroit 551 [1]) [µM]	IC50 (HL-60) [nM]	IC50 (NCI-H460) [nM]	IC50 [2] [nM]	Ratio IC50 (Detroit 551 [3])	Ratio IC50 (Detroit 551 [4])
COc1ccc2[nH]c(-c3cc[se]c3)cc(=O)c2c1OC	> 100	1700	100000	100000	–	–
O=c1cc(-c2ccsc2)[nH]c2cc3c(cc12)OCO3	> 25	900	4300	2200	–	–
O=c1cc(-c2cc[se]c2)[nH]c2cc3c(cc12)OCO3	> 10	900	1400	800	–	–
Cc1ccc(-c2cc(=O)c3cc4c(cc3[nH]2)OCO4)o1	> 10	4300	9800	10000	–	–
COc1ccc2[nH]c(-c3ccc(C)[se]3)cc(=O)c2c1O	> 50	400	900	800	–	–
O=c1cc(-c2ccc[se]2)[nH]c2cc3c(cc12)OCO3	50	500	1000	800	50	50
Cc1ccc(-c2cc(=O)c3cc4c(cc3[nH]2)OCO4)s1	> 5	300	400	700	–	–
COc1ccc2[nH]c(-c3cc[se]c3)cc(=O)c2c1	> 10	700	2300	3700	–	–
COc1ccc2[nH]c(-c3ccc(C)[se]3)cc(=O)c2c1OC	> 50	3100	> 50000	> 50000	–	–
COc1ccc2[nH]c(-c3cc[se]c3)cc(=O)c2c1O	> 100	400	800	300	–	–
Oc1cc(-c2cccs2)nc2cc3c(cc12)OCO3	> 5	1000	1000	700	–	–
COc1ccc2[nH]c(-c3ccc[se]3)cc(=O)c2c1OC	> 100	7700	91500	> 100000	–	–
Oc1cc(-c2ccco2)nc2cc3c(cc12)OCO3	> 15	6800	> 15000	> 15000	–	–
COc1ccc2[nH]c(-c3ccc[se]3)cc(=O)c2c1	> 10	600	2400	3200	–	–
COc1ccc2[nH]c(-c3ccc(C)[se]3)cc(=O)c2c1	> 10	400	2000	3000	–	–
COc1ccc2[nH]c(-c3ccc[se]3)cc(=O)c2c1O	100	1100	400	700	–	–
O=c1cc(-c2ccoc2)[nH]c2cc3c(cc12)OCO3	> 25	3400	15800	9600	–	–
